# Experiments:
# Assay type in all cases: functional
# Streptococcus pneumoniae [1] = assay: In vitro minimum inhibitory concentration for antibacterial activity against erythromycin-susceptible strain Streptococcus pneumoniae IID553
# Summary of the method: (§1)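 MIC by agar dilution following the Japan Society of Chemotherapy standard method for aerobic bacteria. S. aureus 209P-JC and S. pneumoniae IID553 are erythromycin-susceptible strains.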
# Haemophilus influenzae [2] = assay: In vitro minimum inhibitory concentration for antibacterial activity against Haemophilus influenzae ATCC 33533 (ampicillin-resistant strain that produces beta-lactamase)
# Summary of the method: (§2)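 Agar dilution MIC determined by the Japan Society of Chemotherapy standard method for aerobic bacteria.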
# Streptococcus pneumoniae [3] = assay: In vitro minimum inhibitory concentration for antibacterial activity against Streptococcus pneumoniae 210 (efflux-resistant strain encoded by the mef(A) gene); summary of the method: as §2
# Haemophilus influenzae [4] = assay: In vitro minimum inhibitory concentration for antibacterial activity against Haemophilus influenzae ATCC 43095 (ampicillin-susceptible strain that does not produce beta-lactamase); summary of the method: as §2
# Streptococcus pneumoniae [5] = assay: In vitro minimum inhibitory concentration for antibacterial activity against Streptococcus pneumoniae 211 (MLSb-resistant strain encoded by the erm(B) gene); summary of the method: as §2
# Staphylococcus aureus [6] = assay: In vitro minimum inhibitory concentration for antibacterial activity against Staphylococcus aureus B1 (inducibly MLSb-resistant strain encoded by the erm(C) gene); summary of the method: as §2
# Staphylococcus aureus [7] = assay: In vitro minimum inhibitory concentration for antibacterial activity against erythromycin-susceptible strain Staphylococcus aureus […]; summary of the method: as §1
# Staphylococcus aureus [8] = assay: In vitro minimum inhibitory concentration for antibacterial activity against Staphylococcus aureus SR138 (constitutively MLSb-resistant strain encoded by the erm(A) gene); summary of the method: as §2
SMILES,MIC (Streptococcus pneumoniae [1]),MIC (Haemophilus influenzae [2]),MIC (Streptococcus pneumoniae [3]),MIC (Haemophilus influenzae [4]),MIC (Streptococcus pneumoniae [5]),MIC (Staphylococcus aureus [6]),MIC (Staphylococcus aureus [7]),MIC (Staphylococcus aureus [8])
CC[C@H]1OC(=O)[C@H](C)[C@@H](OC2C[C@@](C)(OC)[C@@H](O)[C@H](C)O2)[C@H](C)[C@@H](OC2O[C@H](C)C[C@H](N(C)C)[C@H]2O)[C@@]2(C)C[C@@H](C)[C@H](OC(=O)O2)[C@H](C)[C@H]2OC(=O)O[C@@]21C (stereo partly drawn),0.1 µg/mL,1.56 µg/mL,0.39 µg/mL,1.56 µg/mL,> 100 µg/mL,> 100 µg/mL,0.1 µg/mL,> 100 µg/mL
CC[C@H]1OC(=O)[C@H](C)[C@@H](OC(=O)CCc2cccc(OC)c2)[C@H](C)[C@@H](OC2O[C@H](C)C[C@H](N(C)C)[C@H]2O)[C@@](C)(OC)C[C@@H](C)C(=O)[C@H](C)[C@@H](O)[C@]1(C)O (stereo partly drawn),0.78 µg/mL,100 µg/mL,0.78 µg/mL,100 µg/mL,> 100 µg/mL,3.13 µg/mL,3.13 µg/mL,> 100 µg/mL
CC[C@H]1OC(=O)[C@H](C)[C@@H](OC(=O)c2cccc(OC)c2)[C@H](C)[C@@H](OC2O[C@H](C)C[C@H](N(C)C)[C@H]2O)[C@@](C)(OC)C[C@@H](C)C(=O)[C@H](C)[C@@H](O)[C@]1(C)O (stereo partly drawn),1.56 µg/mL,100 µg/mL,1.56 µg/mL,> 100 µg/mL,> 100 µg/mL,50 µg/mL,25 µg/mL,> 100 µg/mL
CC[C@H]1OC(=O)[C@H](C)[C@@H](OC(=O)Cc2ccc(OC)cc2)[C@H](C)[C@@H](OC2O[C@H](C)C[C@H](N(C)C)[C@H]2O)[C@@](C)(OC)C[C@@H](C)C(=O)[C@H](C)[C@@H](O)[C@]1(C)O (stereo partly drawn),0.78 µg/mL,50 µg/mL,0.78 µg/mL,100 µg/mL,> 100 µg/mL,12.5 µg/mL,1.56 µg/mL,> 100 µg/mL
CC[C@H]1OC(=O)[C@H](C)[C@@H](OC(=O)Cc2ccncc2)[C@H](C)[C@@H](OC2O[C@H](C)C[C@H](N(C)C)[C@H]2O)[C@@](C)(OC)C[C@@H](C)C(=O)[C@H](C)[C@@H](O)[C@]1(C)O (stereo partly drawn),0.39 µg/mL,50 µg/mL,0.39 µg/mL,50 µg/mL,> 100 µg/mL,1.56 µg/mL,0.78 µg/mL,> 100 µg/mL
CC[C@H]1OC(=O)[C@H](C)[C@@H](OC(=O)Cc2cccnc2)[C@H](C)[C@@H](OC2O[C@H](C)C[C@H](N(C)C)[C@H]2O)[C@@](C)(O)C[C@@H](C)[C@H](O)[C@H](C)[C@H]2OC(=O)O[C@@]21C (stereo partly drawn),0.1 µg/mL,6.25 µg/mL,0.2 µg/mL,3.13 µg/mL,> 100 µg/mL,0.78 µg/mL,0.78 µg/mL,> 100 µg/mL
CC[C@H]1OC(=O)[C@H](C)[C@@H](OC(=O)Cc2cccnc2)[C@H](C)[C@@H](OC2O[C@H](C)C[C@H](N(C)C)[C@H]2O)[C@@](C)(O)C[C@@H](C)C(=O)[C@H](C)[C@@H](O)[C@]1(C)O (stereo partly drawn),0.2 µg/mL,12.5 µg/mL,0.78 µg/mL,12.5 µg/mL,> 100 µg/mL,6.25 µg/mL,1.56 µg/mL,> 100 µg/mL
CC[C@H]1OC(=O)[C@H](C)[C@@H](OC(=O)Cc2cccnc2)[C@H](C)[C@@H](OC2O[C@H](C)C[C@H](N(C)C)[C@H]2O)[C@@](C)(OC)C[C@@H](C)C2=NCCN3C(=O)O[C@@]1(C)[C@H]3[C@H]2C (stereo partly drawn),0.05 µg/mL,3.13 µg/mL,0.2 µg/mL,6.25 µg/mL,> 100 µg/mL,0.39 µg/mL,0.2 µg/mL,> 100 µg/mL
CC[C@H]1OC(=O)[C@H](C)[C@@H](OC(=O)Cc2ccccc2OC)[C@H](C)[C@@H](OC2O[C@H](C)C[C@H](N(C)C)[C@H]2O)[C@@](C)(OC)C[C@@H](C)C(=O)[C@H](C)[C@@H](O)[C@]1(C)O (stereo partly drawn),1.56 µg/mL,100 µg/mL,1.56 µg/mL,> 100 µg/mL,> 100 µg/mL,12.5 µg/mL,3.13 µg/mL,> 100 µg/mL
CC[C@H]1OC(=O)[C@H](C)[C@@H](OC(=O)Cc2cccnc2)[C@H](C)[C@@H](OC2O[C@H](C)C[C@H](N(C)C)[C@H]2O)[C@@](C)(O)C[C@@H](C)C(=O)[C@H](C)[C@H]2OC(=O)O[C@@]21C (stereo partly drawn),0.05 µg/mL,3.13 µg/mL,0.2 µg/mL,3.13 µg/mL,> 100 µg/mL,0.39 µg/mL,0.2 µg/mL,> 100 µg/mL
CC[C@H]1OC(=O)[C@H](C)[C@@H](OC(=O)Cc2cccnc2)[C@H](C)[C@@H](OC2O[C@H](C)C[C@H](N(C)C)[C@H]2O)[C@@](C)(OC)C[C@@H](C)/C(=N\O)[C@H](C)[C@@H](O)[C@]1(C)O (stereo partly drawn),0.2 µg/mL,12.5 µg/mL,0.39 µg/mL,12.5 µg/mL,> 100 µg/mL,1.56 µg/mL,0.78 µg/mL,> 100 µg/mL
